Activity calls are given as the source filed them. The rule behind the calls is not given here. Positions of bridges follow the written chain, without caps; N, C: chain ends. Non-standard residues stand in square brackets, D forms with d. Residues, ends and D or L forms follow the SMILES beside them. AllylGly = C=CC[C@H](N)C(=O)O; pGlu = O=C1CC[C@@H](C(=O)O)N1; Nle = CCCC[C@H](N)C(=O)O
Assays:
Heart [1] = assay: Inotropic activity in Langendorff isolated-perfused Sprague-Dawley rat heart assessed as increase in left ventricular developed pressure efficacy at 0.003 nM relative to baseline control; type: functional
Method in brief: (§1)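 Sprague-Dawley rat hearts isolated and perfused in Langendorff mode with increasing peptide concentrations from 0.001 to 0.3 nM. Increase in left ventricular developed pressure recorded as the inotropic read-out, expressed as % from baseline; compared with buffer by unpaired parametric t test.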

Heart [2] = assay: Inotropic activity in Langendorff isolated-perfused Sprague-Dawley rat heart assessed as drug level causing maximum increase in left ventricular developed pressure efficacy relative to baseline control; type: functional; method in brief: as §1
Apelin receptor [3] = molecular target: T1, Apelin receptor (Homo sapiens, UniProt P35414); assay: Displacement of [125I]-[Nle75, Tyr77] Pyr1-apelin-13 from YFP-tagged human APJ receptor expressed in HEK293 cell membranes after 1 hr by gamma-counting method
T1 sequence (P35414 whole entry): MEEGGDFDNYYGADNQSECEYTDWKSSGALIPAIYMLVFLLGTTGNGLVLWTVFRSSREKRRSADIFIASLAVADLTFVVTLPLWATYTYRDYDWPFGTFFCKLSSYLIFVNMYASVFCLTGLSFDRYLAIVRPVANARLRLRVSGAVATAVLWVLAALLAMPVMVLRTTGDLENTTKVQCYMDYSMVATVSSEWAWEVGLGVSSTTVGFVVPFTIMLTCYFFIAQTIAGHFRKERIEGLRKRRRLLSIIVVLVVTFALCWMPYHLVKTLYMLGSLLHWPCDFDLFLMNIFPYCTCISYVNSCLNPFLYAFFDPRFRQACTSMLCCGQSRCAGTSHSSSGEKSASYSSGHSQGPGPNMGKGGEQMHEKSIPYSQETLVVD

Apelin receptor [4] = molecular target: T1, Apelin receptor; assay: Activity at human APJ receptor expressed in HEK293 cells assessed as dissociation of Galphai1 from Gbetagamma subunit after 5 mins by BRET assay; type: cell-based
Apelin receptor [5] = molecular target: T1, Apelin receptor; assay: Activity at GFP10-tagged human APJ receptor expressed in HEK293 cells assessed as induction of RlucII-tagged beta-arrestin-2 recruitment after 30 mins by BRET assay; type: cell-based
[6] = Half life in rat plasma at 1 mM by UPLC-MS analysis; type: ADME, cell-free
Method in brief: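 Male rat plasma incubated with peptide at 37 °C for 2, 4, 7, 24 h (or 10, 20, 60, 120 min for short-lived peptides); quenched with acetonitrile-ethanol (1:1) plus nicotinamide internal standard, then UPLC-MS. Percent remaining fitted to exponential decay for half-life; means ± SEM of three independent experiments. 1 mM is the stock solution.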

Rattus norvegicus [7] = assay: Hypotensive activity in Sprague-Dawley rat assessed as reduction in systemic arterial blood pressure at 19.5 or 65 nmol/kg, iv administered over 10 secs; type: functional
Method in brief: (§2)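 Male Sprague-Dawley rats (250-350g) anesthetized with intramuscular ketamine/xylazine (87/13 mg/kg), kept on a thermostatic pad. Carotid catheter for arterial pressure; jugular bolus of saline vehicle, then 5 min later peptide (19.6 or 65 nmol/kg; 0.25 ml over 10 s), followed by a saline flush.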

Apelin receptor [8] = molecular target: T1, Apelin receptor; assay: Induction of human HA-tagged APJ receptor internalization expressed in HEK293 cells after 30 mins by ELISA; type: cell-based
[9] = AUC in Sprague-Dawley rat at 3 mg/kg, iv measured up to 120 mins by LC-MS/MS analysis; type: ADME, organism-based; parameters: dose 3 mg/kg, time < 2 hr, route intravenous; details: in vivo
Method in brief: (§3)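 Male Sprague-Dawley rats (250-350g) under intramuscular ketamine/xylazine (87/13 mg/kg); compound in 350 µL normal saline given via jugular vein. Carotid blood drawn into EDTA tubes at 1, 5, 10, 15, 30, 60, 120 min (1, 2, 5, 10, 15 min for Pyr-apelin-13), centrifuged for plasma, acetonitrile precipitation with internal standard, LC-MS/MS (ESI+, MRM).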

[10] = Drug level in Sprague-Dawley rat plasma at 3 mg/kg, iv measured at 5 mins by LC-MS/MS; type: ADME, organism-based; method in brief: as §3
Rattus norvegicus [11] = assay: Hypotensive activity in Sprague-Dawley rat assessed as reduction in systemic arterial blood pressure at 65 nmol/kg, iv administered over 10 secs; type: functional, organism-based; method in brief: as §2
Heart [12] = assay: Inotropic activity in Langendorff isolated-perfused Sprague-Dawley rat heart assessed as increase in left ventricular developed pressure efficacy at 0.03 nM relative to baseline control; type: functional; details: in the assay text read “0.003 nM” for “0.03 nM”; method in brief: as §1

Row | Ki (Apelin receptor [3]) [nM] | EC50 (Apelin receptor [4]) [nM] | EC50 (Apelin receptor [5]) [nM] | half-life at 1000 µM [6] [min] | AUC at 2 h [9] [ng·h/mL] | SMILES | Activity (Heart [2]) | other results
1 |  |  |  |  |  | CCCC[C@@H]1NC(=O)[C@@H]2CCCN2C(=O)[C@@H](NC(=O)[C@H](CCCCN)NC(=O)[C@H](Cc2cnc[nH]2)NC(=O)[C@H](CO)NC(=O)[C@H](CC(C)C)NC(=O)[C@H](CCCNC(=N)N)NC(=O)[C@@H]2CCCN2C(=O)[C@H](CCCNC(=N)N)NC(=O)[C@@H]2CCC(=O)N2)C/C=C\C[C@@H](C(=O)O)NC(=O)[C@@H]2CCCN2C1=O [listing 1 of 2 here] | 3 pM | Efficacy (Heart [1]): 217%
2 | 0.15 | 1.3 | 57 | 408 | 2800 | CCCC[C@@H]1NC(=O)[C@@H]2CCCN2C(=O)[C@@H](NC(=O)[C@H](CCCCN)NC(=O)[C@H](Cc2cnc[nH]2)NC(=O)[C@H](CO)NC(=O)[C@H](CC(C)C)NC(=O)[C@H](CCCNC(=N)N)NC(=O)[C@@H]2CCCN2C(=O)[C@H](CCCNC(=N)N)NC(=O)[C@@H]2CCC(=O)N2)CCN(S(=O)(=O)c2ccccc2[N+](=O)[O-])C/C=C\C[C@@H](C(=O)O)NC(=O)[C@@H]2CCCN2C1=O | 3 pM | Activity (Rattus norvegicus [7]): <=40 mmHg; EC50 (Apelin receptor [8]): 45 nM; concentration at 5 min [10]: 2.5 µM
3 |  |  |  |  |  | CCCC[C@@H]1NC(=O)[C@@H]2CCCN2C(=O)[C@@H](NC(=O)[C@@H](CCCCN)NC(=O)[C@H](Cc2cnc[nH]2)NC(=O)[C@H](CO)NC(=O)[C@H](CC(C)C)NC(=O)[C@H](CCCNC(=N)N)NC(=O)[C@@H]2CCCN2C(=O)[C@H](CCCNC(=N)N)NC(=O)[C@@H]2CCC(=O)N2)C/C=C\C[C@@H](C(=O)O)NC(=O)[C@@H]2CCCN2C1=O |  | Activity (Rattus norvegicus [11]): Active
4 | 14 | 30 | 825 | 276 |  | CCCC[C@@H]1NC(=O)[C@@H]2CCCN2C(=O)CNC(=O)[C@@H](NC(=O)[C@H](Cc2cnc[nH]2)NC(=O)[C@H](CO)NC(=O)[C@H](CC(C)C)NC(=O)[C@H](CCCNC(=N)N)NC(=O)[C@@H]2CCCN2C(=O)[C@H](CCCNC(=N)N)NC(=O)[C@@H]2CCC(=O)N2)C/C=C\C[C@@H](C(=O)N[C@@H](Cc2ccccc2)C(=O)O)NC1=O ([pGlu]RPRLSH[AllylGly]GP[Nle][AllylGly]F-OH; staple (Z) 8-12) |  | 
5 |  |  |  |  | 3.33 | CSCC[C@H](NC(=O)[C@@H]1CCCN1C(=O)CNC(=O)[C@H](CCCCN)NC(=O)[C@H](Cc1cnc[nH]1)NC(=O)[C@H](CO)NC(=O)[C@H](CC(C)C)NC(=O)[C@H](CCCNC(=N)N)NC(=O)[C@@H]1CCCN1C(=O)[C@H](CCCNC(=N)N)NC(=O)[C@@H]1CCC(=O)N1)C(=O)N1CCC[C@H]1C(=O)N[C@@H](Cc1ccccc1)C(=O)O | 30 pM | Efficacy (Heart [12]): 81%
6 |  |  |  | 516 | 4100 | CCCC[C@@H]1NC(=O)[C@@H]2CCCN2C(=O)[C@@H](NC(=O)[C@H](CCCCN)NC(=O)[C@H](Cc2cnc[nH]2)NC(=O)[C@H](CO)NC(=O)[C@H](CC(C)C)NC(=O)[C@H](CCCNC(=N)N)NC(=O)[C@@H]2CCCN2C(=O)[C@H](CCCNC(=N)N)NC(=O)[C@@H]2CCC(=O)N2)C/C=C\C[C@@H](C(=O)O)NC(=O)[C@@H]2CCCN2C1=O [listing 2 of 2 here] |  | Ki (Apelin receptor [3]; hek293): 1.1 nM; EC50 (Apelin receptor [4]; hek293): 19 nM; EC50 (Apelin receptor [5]; hek293): 272 nM; EC50 (Apelin receptor [8]; hek293): 469 nM; concentration at 5 min [10]: 5.6 µM
7 | 5.7 | 23 | 834 | 48 |  | CCCC[C@H](NC(=O)[C@@H]1CCCN1C(=O)CNC(=O)[C@H](CCCCN)NC(=O)[C@H](Cc1cnc[nH]1)NC(=O)[C@H](CO)NC(=O)[C@@H]1C/C=C\C[C@H](N)C(=O)N[C@@H](CCCNC(=N)N)C(=O)N2CCC[C@H]2C(=O)N[C@@H](CCCNC(=N)N)C(=O)N1)C(=O)N1CCC[C@H]1C(=O)N[C@@H](Cc1ccccc1)C(=O)O |  | 
8 |  |  |  | 234 |  | CCCC[C@H](NC(=O)[C@@H]1CCCN1C(=O)CNC(=O)[C@H](CCCCN)NC(=O)[C@@H]1C/C=C\C[C@H](NC(=O)[C@H](CCCNC(=N)N)NC(=O)[C@@H]2CCC(=O)N2)C(=O)N[C@@H](CCCNC(=N)N)C(=O)N[C@@H](CC(C)C)C(=O)N[C@@H](CO)C(=O)N1)C(=O)N1CCC[C@H]1C(=O)N[C@@H](Cc1ccccc1)C(=O)O | Active | Activity (Rattus norvegicus [7]): <=40 mmHg

From ChEMBL document CHEMBL4020833, “A Systematic Exploration of Macrocyclization in Apelin-13: Impact on Binding, Signaling, Stability, and Cardiovascular Effects” (J Med Chem, 2018)
